In article PMC6415545 (Nature, 2018):
Like-named read-outs stand apart in the source and are kept apart here. Marks after values point to notes of the source that are not given here.

Columns and labels:
[1] = test system: human UDP-α-D-glucose-6-dehydrogenase (hUGDH); assay type: biochemical; conditions: for Kcat: UDP-Glc saturation curves, global fit ± standard error
Outline: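 100 nM hexamer (500 nM dimer constructs) in 50 mM HEPES pH 7.5, 50 mM NaCl, 5 mM EDTA, 25 °C, saturating NAD+, varied UDP-Glc and UDP-Xyl. NADH was read at 340 nm. Frieden fits of early progress curves gave vss.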

[2] = biological target: T1, human UDP-α-D-glucose-6-dehydrogenase (hUGDH) (Homo sapiens, UniProt O60701); assay: Transient state kinetics of UDP-Xyl binding; conditions: hUGDHFL versus hUGDHΔID
T1 sequence (O60701 1-464 limits assumed): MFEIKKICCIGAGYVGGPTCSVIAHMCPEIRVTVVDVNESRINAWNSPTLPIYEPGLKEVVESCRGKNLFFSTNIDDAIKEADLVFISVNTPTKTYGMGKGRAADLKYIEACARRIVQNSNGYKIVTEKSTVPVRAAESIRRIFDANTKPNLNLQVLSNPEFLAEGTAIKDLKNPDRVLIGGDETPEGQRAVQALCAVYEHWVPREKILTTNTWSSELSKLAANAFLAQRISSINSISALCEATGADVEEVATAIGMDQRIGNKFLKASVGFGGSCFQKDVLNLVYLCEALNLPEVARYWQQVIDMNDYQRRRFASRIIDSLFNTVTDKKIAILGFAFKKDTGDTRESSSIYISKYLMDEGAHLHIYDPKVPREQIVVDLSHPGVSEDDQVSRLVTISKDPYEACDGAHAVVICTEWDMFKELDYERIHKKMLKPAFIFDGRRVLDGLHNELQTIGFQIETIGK
Outline: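 Stopped-flow intrinsic tryptophan fluorescence at 25 °C (dead time ~1.2 ms): 500 nM enzyme (syringe) mixed with varied UDP-Xyl, excitation 290 nm, emission cutoff filter below 320 nm. Traces were averaged over ≥ 4 replicates per concentration and inner-filter corrected. Six concentrations were globally fit by numerical simulation to a binding-plus-two-isomerization model, selected by confidence contour analysis. Binding free energy used a mM standard state.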

[3] = test system: human UDP-α-D-glucose-6-dehydrogenase (hUGDH); assay: Stopped-flow analysis of hUGDH hysteresis; assay type: biochemical; conditions: hUGDHFL versus hUGDHΔID, pre-steady state progress curves
Outline: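 Stopped-flow, 25 °C. 500 nM full-length or tail-deleted enzyme in 50 mM HEPES pH 7.5, 50 mM NaCl, 5 mM EDTA was mixed 1:1 with buffer holding substrate and cofactor, giving 250 nM enzyme with both saturating. NADH absorbance at 340 nm was taken every 10–15 ms. Curves were fit to Frieden's equation for lag length; mean and s.d. from ≥ 6 curves.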

[4] = test system: human UDP-α-D-glucose-6-dehydrogenase (hUGDH); assay: Steady state kinetics: NAD+ substrate saturation curves; assay type: biochemical
Outline: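 Separate 5-min, 25 °C pre-incubations of enzyme and substrate, then mixing. Enzyme was 100 nM hexameric hUGDH in 50 mM HEPES pH 7.5, 50 mM NaCl, 5 mM EDTA, with saturating UDP-Glc and varied NAD+. NADH was followed continuously at 340 nm (6220 M−1cm−1). Progress curves before 10% substrate depletion were fit to Frieden's equation for vss. Saturation curves were fit to the sigmoidal rate equation; n ≥ 10 data points.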

[5] = Thermodynamic shift assay; assay type: physicochemical; conditions: thermal denaturation, hUGDHFL-dimer versus hUGDHΔID-dimer (Fig. 3d)
Outline: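 Dimeric constructs at 0.1 mg/mL with 5X SYPRO Orange in 50 mM HEPES pH 7.5, 50 mM NaCl, 5 mM EDTA were spun and equilibrated 20 min. Fluorescence (excitation 470–505 nm, emission 540–570 nm) was recorded every 30 s while heating from 25 to 80 °C at […] in a qPCR instrument. Buffer-control baselines were subtracted; N ≥ 3.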

B1: FL: full-length human UDP-α-D-glucose-6-dehydrogenase with the native 30-residue ID-tail (residues 465–494) (protein, UniProt O60701 1-494, looked up)
chain: MFEIKKICCIGAGYVGGPTCSVIAHMCPEIRVTVVDVNESRINAWNSPTLPIYEPGLKEVVESCRGKNLFFSTNIDDAIKEADLVFISVNTPTKTYGMGKGRAADLKYIEACARRIVQNSNGYKIVTEKSTVPVRAAESIRRIFDANTKPNLNLQVLSNPEFLAEGTAIKDLKNPDRVLIGGDETPEGQRAVQALCAVYEHWVPREKILTTNTWSSELSKLAANAFLAQRISSINSISALCEATGADVEEVATAIGMDQRIGNKFLKASVGFGGSCFQKDVLNLVYLCEALNLPEVARYWQQVIDMNDYQRRRFASRIIDSLFNTVTDKKIAILGFAFKKDTGDTRESSSIYISKYLMDEGAHLHIYDPKVPREQIVVDLSHPGVSEDDQVSRLVTISKDPYEACDGAHAVVICTEWDMFKELDYERIHKKMLKPAFIFDGRRVLDGLHNELQTIGFQIETIGKKVSSKRIPYAPSGEIPKFSLQDPPNKKPKV
modifications: full-length
[1]
  Kcat: 0.8 ± 0.01 s⁻¹
[2]
  enhancement of the initial UDP-Xyl binding step by the ID-tail: 4.4 fold
  gain in affinity of the initial UDP-Xyl binding step: -0.9 kcal/mol
[3]
  slowing of the rate of activation hysteresis (E* to E) by the ID-tail: 39%
[4]; NAD+ saturation (Equation 6)
  Hill (h): 0.8 ± 0.1
[4]; NAD+ saturation curves
  Kcat: 0.9 ± 0.08 S^-1
[4]; NAD+ saturation, sigmoidal rate equation (Equation 6), hexameric enzyme
  K0.5 (NAD^+): 0.8 ± 0.20 mM

B2: hUGDH: human UDP-α-D-glucose-6-dehydrogenase, named without a construct (protein, UniProt O60701 1-494, looked up)
UDP-glucose 6-dehydrogenase: MFEIKKICCIGAGYVGGPTCSVIAHMCPEIRVTVVDVNESRINAWNSPTLPIYEPGLKEVVESCRGKNLFFSTNIDDAIKEADLVFISVNTPTKTYGMGKGRAADLKYIEACARRIVQNSNGYKIVTEKSTVPVRAAESIRRIFDANTKPNLNLQVLSNPEFLAEGTAIKDLKNPDRVLIGGDETPEGQRAVQALCAVYEHWVPREKILTTNTWSSELSKLAANAFLAQRISSINSISALCEATGADVEEVATAIGMDQRIGNKFLKASVGFGGSCFQKDVLNLVYLCEALNLPEVARYWQQVIDMNDYQRRRFASRIIDSLFNTVTDKKIAILGFAFKKDTGDTRESSSIYISKYLMDEGAHLHIYDPKVPREQIVVDLSHPGVSEDDQVSRLVTISKDPYEACDGAHAVVICTEWDMFKELDYERIHKKMLKPAFIFDGRRVLDGLHNELQTIGFQIETIGKKVSSKRIPYAPSGEIPKFSLQDPPNKKPKV
[5]
  destabilization by the ID-tail: 3.5 °C

B3: FL-A136M: full-length hUGDH with the allostery quenching A136M substitution (protein, UniProt O60701 1-494, looked up, variant A136M)
chain: MFEIKKICCIGAGYVGGPTCSVIAHMCPEIRVTVVDVNESRINAWNSPTLPIYEPGLKEVVESCRGKNLFFSTNIDDAIKEADLVFISVNTPTKTYGMGKGRAADLKYIEACARRIVQNSNGYKIVTEKSTVPVRMAESIRRIFDANTKPNLNLQVLSNPEFLAEGTAIKDLKNPDRVLIGGDETPEGQRAVQALCAVYEHWVPREKILTTNTWSSELSKLAANAFLAQRISSINSISALCEATGADVEEVATAIGMDQRIGNKFLKASVGFGGSCFQKDVLNLVYLCEALNLPEVARYWQQVIDMNDYQRRRFASRIIDSLFNTVTDKKIAILGFAFKKDTGDTRESSSIYISKYLMDEGAHLHIYDPKVPREQIVVDLSHPGVSEDDQVSRLVTISKDPYEACDGAHAVVICTEWDMFKELDYERIHKKMLKPAFIFDGRRVLDGLHNELQTIGFQIETIGKKVSSKRIPYAPSGEIPKFSLQDPPNKKPKV
modifications: full-length
[1]
  Kcat: 0.7 ± 0.01 s⁻¹
[1]; relative to the hUGDHΔID-A136M
  ΔΔG, change in UDP-Xyl binding free energy: 0.03^g kcal•mol^-1
